Data from ChEMBL document CHEMBL4024799, “Synthesis and Biological Characterization of Aryl Uracil Inhibitors of Hepatitis C Virus NS5B Polymerase: Discovery of ABT-072, a trans-Stilbene Analog with Good Oral Bioavailability” (J Med Chem, 2018).
Active and inactive are the calls of the source. The calls are words filed in the database; no cut-off is given here.

Legend:
[1] = Cmax in dog at 30 mg/kg, po; type: ADME, organism-based, Canis lupus familiaris; set-up: dose 30 mg/kg, route oral; details: in vivo
[2] = Half life in dog at 2.5 mg/kg, iv; type: ADME, organism-based, Canis lupus familiaris; details: in vivo
[3] = Tmax in human at 80 mg administered as single dose; type: ADME; details: in vivo
Hepatitis C virus = assay: Antiviral activity against HCV genotype 1 infected in human assessed as sustained virologic response at 400 mg administered once daily in combination with ABT-450/r and ribavirin; type: functional, Hepacivirus hominis
Outline: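 GT1-infected adults given 400 mg once daily together with ABT-450/ritonavir and ribavirin; sustained virologic response assessed 24 weeks after treatment.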

Canis familiaris [4] = assay: AUC in dog at 2.5 mg/kg, po; type: ADME, organism-based, Canis lupus familiaris; details: in vivo
[5] = Half life in dog at 2.5 mg/kg, po; type: ADME, organism-based, Canis lupus familiaris; details: in vivo
[6] = Ratio of drug level in Sprague-Dawley rat liver to plasma at 5 mg/kg, po after 24 hrs; type: ADME, organism-based
Outline: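 Male/female not given; Sprague-Dawley rats, n = 3 per experiment, single 5 mg/kg oral dose given as a solution in DMSO:PEG400 (1:9, v/v). Drug concentrations measured in liver tissue and plasma at 12 h and 24 h post-dose; value reported as the liver-to-plasma concentration ratio.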

[7] = Inhibition of HCV genotype 3a NS5B RNA dependent RNA polymerase assessed as reduction in [3H]UTP incorporation in to RNA preincubated for 15 mins followed by [3H]UTP addition measured after 3 hrs by microbeta scintillation counting method; set-up: species or system Hepatitis C virus subtype 3a
[8] = tested on: Hepatitis C virus (isolate H77); assay: Inhibition of HCV genotype 1a H77 NS5B RNA dependent RNA polymerase C316H mutant assessed as reduction in [3H]UTP incorporation in to RNA preincubated for 15 mins followed by [3H]UTP addition measured after 3 hrs by microbeta scintillation counting method
Outline: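 Standard NS5B polymerase inhibition assay using genotype 1a (H77) or 1b (BK) enzyme. RNA product formation was measured as ³H-UTP incorporated into RNA, read by scintillation counting. IC50 was calculated with a standard IC50 equation.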

[9] = Cmax in human infected with HCV genotype 1 at 160 mg administered once daily for 2 days; type: ADME; set-up: dose 160 mg; details: in vivo
Outline: (§1)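 HCV GT1-infected patients (N=4) given 160 mg once daily for 2 days; plasma Cmax, AUC and t1/2 determined.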

[10] = Ratio of drug level in dog liver to plasma at 2.5 mg/kg, po after 12 hrs; type: ADME, organism-based, Canis lupus familiaris
[11] = Cmax in Sprague-Dawley rat at 5 mg/kg, po; type: ADME, organism-based; set-up: dose 5 mg/kg, route oral; details: in vivo
Outline: (§2)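 Sprague-Dawley rats, n = 3 per experiment; solution in DMSO:PEG400 (1:9, v/v) given IV or oral; 5 mg/kg for both routes, and 30 mg/kg oral; plasma t1/2, Vss, clearance, Cmax, AUC and F% determined.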

[12] = AUC (0 to 24 hrs) in human infected with HCV genotype 1 at 160 mg administered once daily for 2 days; type: ADME; set-up: time < 24 hr, dose 160 mg; details: in vivo; outline: as §1
[13] = Cmax in Sprague-Dawley rat at 30 mg/kg, po; type: ADME, organism-based; set-up: dose 30 mg/kg, route oral; details: in vivo; outline: as §2
[14] = Half life in Sprague-Dawley rat at 5 mg/kg, iv; type: ADME, organism-based; details: in vivo; outline: as §2
[15] = Volume of distribution at steady state in dog at 2.5 mg/kg, iv; type: ADME, organism-based, Canis lupus familiaris; details: in vivo, read-out: Vdss
Canis familiaris [16] = assay: AUC in dog at 30 mg/kg, po; type: ADME, organism-based, Canis lupus familiaris; details: in vivo
[17] = Plasma clearance in Sprague-Dawley rat at 5 mg/kg, iv; type: ADME, organism-based; outline: as §2
Plasma = assay: Drug level in po dosed Sprague-Dawley rat plasma up to 24 hrs; type: ADME, organism-based; details: in vivo
Outline: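 Sprague-Dawley rats given oral doses; liver tissue and plasma levels measured at 12 and 24 h; liver:plasma ratio calculated.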

[18] = Terminal half life in human at 320 mg administered as single dose; type: ADME; details: in vivo, read-out: beta t1/2 (converted)
Outline: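 Single oral doses of 80, 160 or 320 mg in healthy subjects; plasma concentration-time profiles reported as mean (+SD); Cmax and terminal phase half-life derived.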

[19] = Oral bioavailability in dog at 2.5 mg/kg; type: ADME, organism-based, Canis lupus familiaris; details: in vivo

Compound: COc1c(/C=C/c2ccc(NS(C)(=O)=O)cc2)cc(-n2ccc(=O)[nH]c2=O)cc1C(C)(C)C [ABT-072]
- Cmax [1]: 7560 ng/mL
- half-life [2]: 5.5 h
- Tmax [3]: 5.1 h
- Activity (Hepatitis C virus): 91%
- AUC (Canis familiaris [4]): 14400 ng·h/mL
- half-life [5]: 5.4 h
- Kp at 24 h [6]: 46
- IC50 [7]: 3 µM
- inhibition [8]: inactive
- Cmax [9]: 415 ng/mL
- Kp at 12 h [10]: 11
- Cmax [11]: 280 ng/mL
- AUC at 24 h [12]: 4180 ng·h/mL
- Cmax [13]: 2000 ng/mL
- half-life [14]: 2.9 h
- Vd [15]: 1.5 L/kg
- AUC (Canis familiaris [16]): 124000 ng·h/mL
- clearance [17]: 15 mL/min/kg
- Drug uptake (Plasma): Dose-dependent effect
- half-life [18]: 7.01 h
- bioavailability [19]: 86%
